Experiments:
[1] = Redox potential of compound in Ag/AgCl-NaCl containing phosphate buffer assessed as one electron redox potential at 1 10^-4M by cyclic voltammetric analysis
In short: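 Cyclic voltammetry at 25 ± 2 °C in a three-electrode cell: glassy carbon working, platinum wire auxiliary, Ag/AgCl (3 M NaCl) reference. Inhibitor 1×10^-4 M in 0.1 M phosphate buffer pH 7.4. Single cycle at 100 mV s⁻¹. E°′ converted to NHE by adding +198 mV.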

Myeloperoxidase = target: T1, Myeloperoxidase (Homo sapiens, UniProt P05164); assay: Inhibition of MPO chlorination activity (unknown origin) assessed as taurine chloramine formation after 5 mins in presence of H2O2/Cl- by HTS method
T1 sequence (P05164 whole entry): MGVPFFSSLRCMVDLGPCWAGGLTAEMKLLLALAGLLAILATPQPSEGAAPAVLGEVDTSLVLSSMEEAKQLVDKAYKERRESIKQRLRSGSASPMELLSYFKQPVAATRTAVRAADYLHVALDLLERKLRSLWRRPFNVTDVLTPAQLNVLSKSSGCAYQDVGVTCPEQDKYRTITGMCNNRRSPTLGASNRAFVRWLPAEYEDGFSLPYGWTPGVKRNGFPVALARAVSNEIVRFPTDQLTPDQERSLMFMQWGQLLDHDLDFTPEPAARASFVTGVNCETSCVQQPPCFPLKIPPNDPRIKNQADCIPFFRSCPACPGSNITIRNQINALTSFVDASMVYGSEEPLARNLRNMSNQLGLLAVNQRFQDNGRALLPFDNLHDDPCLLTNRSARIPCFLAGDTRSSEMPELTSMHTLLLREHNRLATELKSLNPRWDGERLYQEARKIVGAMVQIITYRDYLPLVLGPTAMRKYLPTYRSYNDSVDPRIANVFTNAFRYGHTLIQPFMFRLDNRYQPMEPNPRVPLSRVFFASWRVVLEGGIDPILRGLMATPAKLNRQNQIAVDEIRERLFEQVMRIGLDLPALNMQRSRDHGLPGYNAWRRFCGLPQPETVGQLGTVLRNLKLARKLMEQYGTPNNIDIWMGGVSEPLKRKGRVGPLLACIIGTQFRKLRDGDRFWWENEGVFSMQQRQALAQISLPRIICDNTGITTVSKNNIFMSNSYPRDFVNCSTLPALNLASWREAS
In short: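 Recombinant MPO (40 nM) in 10 mM phosphate buffer pH 7.4 with 300 mM NaCl and 15 mM taurine, inhibitor up to 20 μM, 37 °C. Started with H2O2 (100 μM), stopped after 5 min with catalase. Taurine chloramine read with thionitrobenzoic acid at 412 nm. IC50 taken from the concentration curve, no H2O2 = 100% inhibition, no inhibitor = 0%.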

[2] = target: T2, Myeloperoxidase (Homo sapiens) (UniProt P05164); assay: Inhibition of human polymorphonuclear leukocyte MPO assessed as apparent bimolecular rate constant for PorFe(4)-OH reduction for 4.01 to 31.32 secs by stopped-flow spectroscopic analysis
T2 sequence (whole entry): T1 sequence (P05164 whole entry)
In short: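 Single-exponential fits gave kobs, as the mean of ≥3 runs, with substrate at least 5-fold over enzyme. Conditions were 200 mM phosphate, pH 7.4, 25 °C, 2% DMSO final. Apparent second-order constant taken from the slope of kobs versus concentration.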

HEK293 = assay: Ratio of Ki for human SERT expressed in HEK293 cells to IC50 for MPO chlorination activity (unknown origin); assay type: cell-based
[3] = target: T2, Myeloperoxidase (Homo sapiens); assay: Inhibition of human polymorphonuclear leukocyte MPO assessed as apparent bi-molecular rate constant for PorFe(4)=O radical reduction for 0.001 to 2.681 secs by stopped-flow spectroscopic analysis
In short: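 Purified MPO (purity index A430/A280 ≥0.86) at 8 µM was premixed with 80 µM H2O2. Reaction in 200 mM phosphate, pH 7.4, 25 °C, 2% DMSO final. kobs taken as the mean of ≥3 runs. Second-order constant derived from the slope of kobs versus concentration.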

[4] = target: T2, Myeloperoxidase (Homo sapiens); assay: Inhibition of human polymorphonuclear leukocyte MPO assessed as ratio of apparent bi-molecular rate constant for PorFe(4)=O radical reduction to PorFe(4)-OH reduction by stopped-flow spectroscopic analysis
[5] = target: Sodium-dependent serotonin transporter (Homo sapiens, UniProt P31645); assay: Inhibition of human SERT expressed in HEK293 cells assessed as reduction in [3]5-HT uptake; assay type: cell-based
Sodium-dependent serotonin transporter, sequence (P31645 whole entry): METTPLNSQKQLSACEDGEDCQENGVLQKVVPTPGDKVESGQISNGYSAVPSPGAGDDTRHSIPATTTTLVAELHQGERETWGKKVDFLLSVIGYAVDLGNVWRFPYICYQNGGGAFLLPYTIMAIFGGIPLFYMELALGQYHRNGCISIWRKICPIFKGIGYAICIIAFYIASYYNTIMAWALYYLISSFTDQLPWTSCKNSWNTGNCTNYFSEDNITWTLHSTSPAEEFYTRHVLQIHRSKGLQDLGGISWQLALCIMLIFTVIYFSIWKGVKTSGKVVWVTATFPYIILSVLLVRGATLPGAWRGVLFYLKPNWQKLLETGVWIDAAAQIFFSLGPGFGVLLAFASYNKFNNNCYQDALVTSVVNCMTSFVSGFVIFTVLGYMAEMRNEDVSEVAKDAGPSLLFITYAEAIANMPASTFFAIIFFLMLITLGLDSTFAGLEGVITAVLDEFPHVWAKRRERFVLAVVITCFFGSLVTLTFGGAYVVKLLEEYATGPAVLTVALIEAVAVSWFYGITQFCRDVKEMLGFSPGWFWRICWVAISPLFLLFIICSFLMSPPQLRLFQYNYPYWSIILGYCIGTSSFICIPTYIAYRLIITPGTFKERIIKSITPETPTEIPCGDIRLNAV
In short: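 hSERT cDNA in pcDNA3.1, transfected into HEK-293 MSR cells (DMEM, 10% FCS, penicillin/streptomycin, 6 µg/mL Geneticin, 37 °C, 5% CO2). Cells detached with Versene and trypsin/EDTA and seeded into plates. [3H]5-HT uptake measured per an earlier described method, with HEK-293 MSR cells used in place of COS-1. Ki reported.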

Row | Compound | Activity [1] | IC50 (Myeloperoxidase) | also measured
1 | Oc1ccccc1CCNCc1ccc(F)cc1 | 865 mV | 1160 nM | 
2 | Fc1ccccc1CN1CCN(Cc2ccccc2F)CC1 | 1100 mV | > 10000 nM | 
3 | Oc1ccccc1CNCCc1c[nH]c2ccc(F)cc12 | 902 mV | 85 nM | 
4 | c1ccc(CCCNCc2ccccc2)cc1 | > 1.2 V |  | 
5 | Oc1ccccc1CCCNCc1cccc(F)c1 | 820 mV | 370 nM | 
6 | COc1ccccc1CCCNCc1ccccc1 | > 1.2 V |  | 
7 | Oc1ccccc1CNCCCc1ccccc1F | 902 mV | 370 nM | 
8 | COc1ccccc1CCNCc1ccccc1O | 907 mV | 1850 nM | 
9 | O=C1N(Cc2ccccc2)CCCN1Cc1ccccc1 | > 1.2 V |  | 
10 | Oc1ccccc1CNCCc1ccccc1F | 948 mV | 670 nM | 
11 | Oc1ccccc1CCCNCc1ccccc1F | 833 mV | 270 nM | Kapp [2]: 1.4 ×10³ /M/s; Ratio (HEK293): 51.8; Kapp [3]: 5.7 ×10⁶ /M/s; Ratio [4]: 4070; Ki [5]: 14000 nM
12 | Oc1ccccc1CCNCc1ccccc1F | 856 mV | 700 nM | 
13 | Oc1ccccc1CCCNCc1ccccc1O | 844 mV | 350 nM | Kapp [2]: 4.8 ×10³ /M/s; Ratio (HEK293): 31.4; Kapp [3]: 1.5 ×10⁶ /M/s; Ratio [4]: 313; Ki [5]: 11000 nM
14 | Oc1ccccc1CN1CCCCC1 | 953 mV | > 10000 nM | 
15 | Oc1ccccc1CC1CCCNC1 (centres undefined) | 960 mV | > 10000 nM | 
16 | Oc1ccccc1CNCCc1ccccc1 | 973 mV | 700 nM | 
17 | COc1ccccc1CCCNCc1cccc(F)c1 | > 1.2 V |  | 
18 | c1ccc(CN2CCN(Cc3ccccc3)CC2)cc1 | 996 mV | > 10000 nM | 
19 | Oc1ccccc1CCNCc1ccccc1 | 897 mV | 2700 nM | 

Row | Compound | Activity [1] | IC50 (Myeloperoxidase) | also measured
20 | Fc1ccc2[nH]cc(CCCNCc3ccccc3)c2c1 |  |  | Ratio (HEK293): 4.1; Ki [5]: 50 nM
21 | COc1ccccc1CCNCc1cccc(F)c1 | > 1.2 V |  | 
22 | Fc1ccc(CN2CCN(Cc3ccc(F)cc3)CC2)cc1 | 1020 mV | > 10000 nM | 
23 | COc1ccccc1CCCNCc1ccc(F)cc1 | > 1.2 V |  | 
24 | Oc1ccccc1CCNCc1cccc(F)c1 | 807 mV | 660 nM | 
25 | COc1ccccc1CCNCc1ccc(F)cc1 | > 1.2 V |  | 
26 | Oc1ccccc1CNCCCc1c[nH]c2ccc(F)cc12 | 872 mV | 54 nM | Kapp [2]: 3.5 ×10³ /M/s; Ratio (HEK293): 14.8; Kapp [3]: 1.4 ×10⁷ /M/s; Ratio [4]: 4000; Ki [5]: 800 nM
27 | COc1ccccc1CCNCc1ccccc1 | > 1.2 V |  | 
28 | Oc1ccccc1CCCNCc1ccccc1 | 825 mV | 360 nM | 
29 | Oc1ccccc1CNCCCc1ccccc1 | 928 mV | 1200 nM | 
30 | Oc1ccccc1CN1CCN(Cc2ccccc2O)CC1 | 1070 mV | 1400 nM | 
31 | c1ccc(CN2CCCN(Cc3ccccc3)C2)cc1 | > 1.2 V |  | 
32 | COc1ccccc1CCCNCc1ccccc1F | > 1.2 V |  | 
33 | COc1ccccc1CCCNCc1ccccc1O | 871 mV | 2500 nM | 
34 | Oc1ccccc1CCNCc1ccccc1O | 870 mV | 650 nM | 
35 | COc1ccccc1CCNCc1ccccc1F | > 1.2 V |  | 
36 | Fc1cccc(CN2CCN(Cc3cccc(F)c3)CC2)c1 | 1060 mV | > 10000 nM | 
37 | c1ccc(CCNCc2ccccc2)cc1 | > 1.2 V |  | 
38 | Oc1ccccc1CCCNCc1ccc(F)cc1 | 869 mV | 490 nM | 
